# Most compounds without a hit are left out; they make up all but 2.3% or so of the library.
# SUMO1-SIM PPI: SUMO1-SIM interaction modulation; P63165; SUMO1 binding to a labelled peptide, TR-FRET, 1 h; inhibition, % at 20 µM; 360,000 tested, 0.33% active; AID 602429; in the data active means inhibition above about 37%
# LMPTP inh: LMPTP (human) inhibition. recombinant LMPTP-A, OMFP fluorogenic substrate, fluorescence intensity. 360,000 tested, 0.22% active. inhibition, % at 20 µM. AID 651560;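 active means compounds that cut the enzyme signal by at least half of the control window in the single-dose screen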;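 further: plate controls were DMSO wells with enzyme plus substrate for no effect and substrate without enzyme for full effect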
#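 Assay system: LMPTP-A phosphatase enzyme | Input: 0.625 nM enzyme | Also added: Fluorogenic phosphatase substrate OMFP at 400 µM final | Compound dosing: One test concentration per compound, 20 µM, with 3% DMSO overall | Schedule: 50 min enzyme reaction at room temperature, protected from light | Signal: Fluorescence intensity | Benchmarks: no-enzyme and uninhibited controls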
# STEP block: STEP (human) phosphatase inhibition; P54829; recombinant STEP, OMFP fluorogenic substrate, fluorescence; inhibition, % at 20 µM; 360,000 tested, 0.25% active; AID 588621;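 active means inhibition at 20 µM, scaled per plate between control wells, above about 37%, limit read from the data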;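 further: 0% = DMSO with enzyme and substrate and 100% = substrate only without enzyme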
#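 material = STEP tyrosine phosphatase | reagent = fluorogenic phosphatase substrate OMFP at 25 µM final | doses = single compound dose of 20 µM, 1% DMSO final | schedule = 20 min reaction, room temperature, in the dark | measured by = fluorescence, 480/540 nm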
# DNMT1 inh: inhibitors of human DNMT1 | 360,000 tested, 0.83% active | DNMT1 molecular beacon, Hinp1I cleavage, fluorescence | inhibition (reported as % activation of signal), % at 10 µM; in the data active means inhibition above about 50%
# Rpn11 inh: inhibitors of human proteasome Rpn11. 360,000 tested, 0.59% active. human 26S proteasome, Ub4-pepOG fluorescence polarization; 20S core pre-blocked with epoxomicin. inhibition, % at 20 µM. O00487;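 active means inhibition at 20 µM, scaled to each plate's controls, above about 33%, limit read from the data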
# Scp1 inh: Scp-1 (human) phosphatase inhibition | AID 493091 | inhibition, % at 20 µM | 340,000 tested, 0.88% active | Recombinant Scp1, phosphopeptide, malachite green phosphate absorbance | Q9GZU7;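 active means inhibition above about 50% at 20 µM, limit read from the data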;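 further: plate controls were DMSO wells with enzyme for no effect and wells lacking enzyme for full effect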
#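 System: truncated SCP-1 phosphatase (76-261aa); medium: Tris acetate buffer pH 5.5 with MgCl2 and Tween-20; incubation: 45 min room-temperature reaction, 5 min colour, 30 min stabiliser; compound: single 20 µM dose, 1% DMSO; reagent: Phosphorylated 17-residue peptide substrate; read-out: % inhibition at 20 µM; technique: colorimetric free-phosphate detection, absorbance 630 nm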
# Scp1 confirm: confirmation of human Scp-1 phosphatase inhibitors; shares compounds with Scp1 inh; recombinant SCP-1 catalytic domain, phosphate release, malachite green absorbance; inhibition, % at 20 µM; 2,500 tested, 61% active;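 further: plate controls were DMSO with enzyme for no effect and buffer wells lacking enzyme for full effect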
# Scp-1 MG ctr: counter-screen for Scp-1 inhibitors: colorimetric interference; shares compounds with Scp1 inh; Colorimetric interference counterscreen, malachite green absorbance 630 nm; apparent inhibition (interference), % at 20 µM; 2,500 tested, under 10 active;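 further: compounds added after enzyme reaction finished so only phosphate colour detection is probed; plate controls were DMSO wells with completed Scp-1 reaction for no effect and substrate wells lacking enzyme for full effect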
# Scp1 DSF: binds human Scp-1, shifting its melting temperature. thermal shift relative to vanadate control, % at 40 µM. Recombinant SCP1, Sypro Orange thermal shift Tm. shares compounds with Scp1 inh. AID 540329. 1,500 tested, 25% active;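 active means substances whose mean melting-temperature shift, as a percentage of the reference inhibitor's shift, reaches about 5.3%, limit read from the data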;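 further: 0% = Tm of DMSO wells and 100% = Tm with sodium orthovanadate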
# DNMT1 inh conf: DNMT1 inhibition confirmation, single concentration | shares compounds with DNMT1 inh | DNMT1 molecular beacon HinP1I cleavage, fluorescence | inhibition, % at 10 µM | 2,300 tested, 8% active | AID 602385;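 active means average inhibition of at least 30% in the single-concentration confirmation test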
# DNMT1 interf: counter-screen for DNMT1 inhibitors: spectral interference; shares compounds with DNMT1 inh; DNMT1 molecular beacon spectral interference counterscreen, fluorescence 485/520; activation (fluorescence interference), % at 10 µM; 2,300 tested, 1% active; AID 602387;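 active means activation of at least 30% at 10 µM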;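 further: DNMT1 catalytic domain with a HinP1I cleavage step and a FAM/dabcyl DNA beacon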
# Rpn11 inh conf: confirmation of human proteasome Rpn11 inhibitors; shares compounds with Rpn11 inh; purified human 26S proteasome, Ub4-pepOG fluorescence polarization; proteasome pretreated with epoxomicin; inhibition, % at 20 µM; 1,900 tested, 29% active; AID 602318; in the data active means inhibition above about 40%
# MMP-2 counter: counter-screen for RPN11 inhibitors: inhibition of human MMP-2; shares compounds with Rpn11 inh; recombinant MMP-2, FRET peptide cleavage fluorescence; inhibition, % at 20 µM; 1,900 tested, 4% active; AID 602330; in the data active means inhibition above about 40%;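 further: human MMP-2 activated beforehand with APMA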
# Thrombin FP: thrombin (bovine) inhibition counter-screen; shares compounds with Rpn11 inh; AID 602333; 1,900 tested, 13% active; bovine thrombin cleavage of Ub4-pepOG, fluorescence polarization; inhibition, % at 20 µM;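 active means mean inhibition at least 40% at 20 µM, or signal 3 deviations below plate average, so some actives read negative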;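 further: plate controls were thrombin with DMSO for no effect and buffer wells lacking thrombin for full effect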
# Target sequence (P00735 whole entry, looked up): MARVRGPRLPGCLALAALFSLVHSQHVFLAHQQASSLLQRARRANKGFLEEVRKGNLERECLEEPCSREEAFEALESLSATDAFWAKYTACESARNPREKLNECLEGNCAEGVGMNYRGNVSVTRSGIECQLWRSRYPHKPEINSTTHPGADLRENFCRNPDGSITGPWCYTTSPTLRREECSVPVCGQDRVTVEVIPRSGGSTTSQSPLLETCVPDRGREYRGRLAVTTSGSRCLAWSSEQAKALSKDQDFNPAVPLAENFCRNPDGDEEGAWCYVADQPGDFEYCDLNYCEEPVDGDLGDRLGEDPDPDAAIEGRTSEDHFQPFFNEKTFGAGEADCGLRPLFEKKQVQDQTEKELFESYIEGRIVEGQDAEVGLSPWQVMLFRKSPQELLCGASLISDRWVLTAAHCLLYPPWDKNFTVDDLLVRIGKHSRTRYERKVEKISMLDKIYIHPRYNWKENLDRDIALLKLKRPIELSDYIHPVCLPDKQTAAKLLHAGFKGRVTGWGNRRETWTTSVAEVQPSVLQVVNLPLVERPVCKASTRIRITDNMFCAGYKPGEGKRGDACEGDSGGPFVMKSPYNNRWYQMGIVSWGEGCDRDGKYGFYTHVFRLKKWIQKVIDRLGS
# Numbers without * were called inactive; / = no result given.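 How the source made its calls, unless noted: active means inhibition of at least 30% at 20 µM; inactive means the rest.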
SMILES,SUMO1-SIM PPI,LMPTP inh,STEP block,DNMT1 inh,Rpn11 inh,Scp1 inh,Scp1 confirm,Scp-1 MG ctr,Scp1 DSF,Rpn11 inh conf,MMP-2 counter,Thrombin FP,others
Cc1cccc(C(=O)Oc2ccc(/C=N/NC(=O)c3ccncc3)cc2)c1,-1.7,0.1,1.2,-3.6,-4.2,-5.2,/,/,/,/,/,/,
CSc1ccc(/C=N/NC(=O)c2ccc(C)c(C)c2)cc1,-0.4,13.2,5.1,5.9,60.6*,83.3*,59.3*,-11.2,-21.0,24.6,37.5,7.3,
CC1CCN(C(=O)C2CCCN2S(=O)(=O)c2ccc(Cl)cc2)CC1 (stereo unspecified),-2.5,-0.4,-1.7,1.0,2.4,-4.5,/,/,/,/,/,/,
COc1ccc(NC(=O)c2sc3nc(N4CCOCC4)c4c(c3c2N)CCCC4)c(OC)c1,1.5,0.2,-2.2,6.7,-0.1,-11.2,/,/,/,/,/,/,
NC(=S)N=Nc1c(O)[nH]c2ccc(F)cc12,-11.8,-0.6,1.8,-1.9,4.9,-2.6,/,/,/,/,/,/,
COc1ccc2[nH]c(O)c(N=NC(=O)c3ccc(NS(=O)(=O)c4cccs4)cc3)c2c1,10.5,5.0,3.3,22.8,-5.9,23.9,/,/,/,/,/,/,
CN(CC(=O)Nc1cccc(F)c1)C(=O)/C=C/c1cn(Cc2ccccc2)nc1-c1cccnc1,-6.6,0.4,-1.7,-6.5,27.9,-4.2,/,/,/,/,/,/,
COc1cc(/C=C/c2[nH]c(=O)[nH]c(=O)c2[N+](=O)[O-])ccc1OCCC(C)C,15.4,1.5,-0.9,13.5,56.0*,62.6*,71.2*,-9.8,1.6,28.4,-20.0,-19.9,
Cc1ccc(CNC(=O)c2ccc(CNc3c(N4CCCC4)c(=O)c3=O)cc2)cc1,0.1,-2.6,1.9,3.1,-1.2,-9.1,/,/,/,/,/,/,
N/C(=N\OC(=O)c1cnn(-c2ccccc2)c1C(F)(F)F)c1ccc(C(F)(F)F)cc1,1.1,2.0,3.3,-1.4,-0.3,-12.8,/,/,/,/,/,/,
CCN(CC(=O)Nc1c(F)cccc1F)C(=O)CCc1nc2sc3c(c2c(=O)[nH]1)CCCC3,22.6,20.1,10.5,53.9*,68.4*,65.5*,58.6*,-22.2,9.0*,64.0*,-3.0,40.9*,DNMT1 inh conf=5.2;DNMT1 interf=1.9
COc1ccc(F)cc1S(=O)(=O)NCc1cc(=O)n(C)c(=O)n1C,-1.5,1.9,-3.2,2.6,2.4,1.2,/,/,/,/,/,/,
Cc1ccc(-n2c(=O)c3cc4c(=O)n(-c5ccc(C)c(C)c5)c(=O)c4c(C(=O)c4ccc(C(=O)O)cc4)c3c2=O)cc1C,89.8*,83.2*,96.6*,34.0,109.2*,90.9*,74.6*,-10.9,10.4*,3.5,11.0,39.0,
CCc1nc2oc3ccccc3c(=O)c2c(=O)n1-c1ccc(C)cc1,10.6,46.6,5.4,78.3*,68.1*,64.9*,56.3*,-15.6,4.1,46.5*,-18.3,22.3,DNMT1 inh conf=4.9;DNMT1 interf=0.8

# Screening data from PubChem BioAssay.
